Rows were chosen to be rich in hits. Some 3.1% of all compounds tested hit in one or more screens of this group.
PAFAH1B2 inh – inhibitors of human PAFAH1B2. P68402. recombinant PAFAH1B2, FP-rhodamine activity probe, fluorescence polarization. inhibition, % at 3.39 µM. 340,000 tested, 1.2% active;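 active = inhibition above the mean of all tested compounds plus 3 SD, cut at about 24% in these data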
Target sequence (P68402 whole entry, looked up): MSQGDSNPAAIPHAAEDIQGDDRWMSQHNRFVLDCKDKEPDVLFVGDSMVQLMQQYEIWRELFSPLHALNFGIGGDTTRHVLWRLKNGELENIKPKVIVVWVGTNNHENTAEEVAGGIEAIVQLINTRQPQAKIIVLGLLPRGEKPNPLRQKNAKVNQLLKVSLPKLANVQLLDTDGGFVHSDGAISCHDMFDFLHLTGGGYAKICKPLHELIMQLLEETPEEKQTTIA
PAFAH1B3 inh – blocks human PAF acetylhydrolase 1B catalytic subunit 3 | Q15102 | 340,000 tested, 0.28% active | inhibition, % at 3.39 µM | recombinant PAFAH1B3, FP-rhodamine probe, fluorescence polarization | AID 492972;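 active = inhibition above the screen-wide average of all tested compounds plus 3 SD, cut at about 25% in these data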
Apaf-1 inh – inhibitors of human Apaf-1 apoptosome | O14727 | reconstituted apoptosome caspase-3 activity, DEVD-Rh110 fluorescence | inhibition, % at 20 µM | 330,000 tested, 0.71% active; active = inhibition of at least 40% at 20 µM
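Assay system: Apoptosome proteins | Medium: pH 7.5 Hepes buffer with CHAPS, BSA, DTT | Also added: Cytochrome c and DEVD-Rh110 substrate | Times: 30 min plus 50 min, RT | Detection: Rhodamine 110 fluorescence at Ex 480/Em 540 nm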
pPAFAH inh – inhibitors of human plasma PAF acetylhydrolase (pPAFAH). AID 463082. recombinant pPAFAH, FP-rhodamine probe fluorescence polarization. 330,000 tested, 1.5% active. inhibition, % at 3.39 µM;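 active = inhibition above the mean inhibition across the screen plus 3 SD, cut at about 25% in these data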;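 note: inhibitors block binding of the rhodamine activity-based probe so polarization drops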
Target sequence (Q13093 whole entry, looked up): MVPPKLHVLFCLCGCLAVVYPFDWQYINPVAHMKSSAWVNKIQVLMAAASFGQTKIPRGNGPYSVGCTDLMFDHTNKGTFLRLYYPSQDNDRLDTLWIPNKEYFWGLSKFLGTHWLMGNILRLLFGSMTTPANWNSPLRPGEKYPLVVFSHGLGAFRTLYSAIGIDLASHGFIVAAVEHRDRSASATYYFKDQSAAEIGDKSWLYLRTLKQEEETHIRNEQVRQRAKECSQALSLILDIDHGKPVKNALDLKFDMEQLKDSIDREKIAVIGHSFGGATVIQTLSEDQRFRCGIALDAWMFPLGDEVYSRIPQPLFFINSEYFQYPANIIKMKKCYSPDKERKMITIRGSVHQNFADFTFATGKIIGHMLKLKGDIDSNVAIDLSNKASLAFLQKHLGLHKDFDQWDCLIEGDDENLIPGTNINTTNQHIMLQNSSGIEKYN
PAFAH2 inh – inhibitors of human PAFAH2 | Q99487 | 340,000 tested, 0.99% active | recombinant PAFAH2, FP-rhodamine activity probe, fluorescence polarization | inhibition, % at 3.39 µM;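 active = inhibition above the mean over all tested compounds plus 3 SD, cut at about 30% in these data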;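 note: inhibitors block probe labeling of enzyme so polarization drops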
Apaf-1 inh conf2 – Apaf-1 inhibition, single-dose confirmed; 1,800 tested, 25% active; AID 504614; inhibition, % at 20 µM; shares compounds with Apaf-1 inh; reconstituted apoptosome, caspase-3 DEVD-Rh110 fluorescence;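 active = mean inhibition of at least 40% at 20 µM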
Rh110 interf inh – interferes with Rh110 fluorescence, flagging false Apaf-1 inhibitors | AID 504615 | activation (fluorescence interference), % at 20 µM | shares compounds with Apaf-1 inh | 1,800 tested, under 10 active | Rh110 fluorescence interference, quenched caspase reaction;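 active = signal rise of 40% or more at 20 µM, treated as a fluorescence artifact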
Fluor interf inh – counter-screen for Apaf-1 inhibitors: fluorescence interference, dose response; 460 tested, under 10 active; shares compounds with Apaf-1 inh; AID 588538; IC50, µM; fluorescence interference counterscreen, Apaf-1 assay format; call rule not given here
Numbers stand for hits; – = inactive; · = no result given.

SMILES	PAFAH1B2 inh	PAFAH1B3 inh	Apaf-1 inh	pPAFAH inh	PAFAH2 inh	Apaf-1 inh conf2	Rh110 interf inh	others
Cc1ccc2[nH]c(C(=O)N3CCOCC3)cc2c1	–	–	–	–	–	·	·
CC(C)OC(=O)C1OC1(C)c1ccccc1 (stereo not drawn)	–	–	·	·	–	·	·
NC(N)=N/N=C/c1ccc(OCc2ccccc2)c(OCc2ccccc2)c1	–	–	61	–	–	42	–	Fluor interf inh=–
Cn1c(=O)n(C)c2cc(/C=N/NC(=O)c3cc4cc(Br)ccc4o3)ccc21	–	–	43	–	–	–	–
CC(C)n1cc(C(=O)N2CCCC(N3CCN(c4cccc(Cl)c4)CC3)C2)cn1 (stereo not drawn)	–	–	–	·	–	·	·
Cc1ccc(-n2nc3ccc(NC(=O)C(C)C)cc3n2)cc1	–	–	–	–	–	·	·
Cc1ccc(C(=O)N/C(=C\c2ccc(-c3ccccc3[N+](=O)[O-])o2)C(=O)NCCCN(C)C)cc1	–	–	56	–	–	46	–	Fluor interf inh=–
CCN1CCN(C2=C(NS(=O)(=O)c3ccccc3)C(=O)c3ccccc3C2=O)CC1	–	–	82	–	–	42	–	Fluor interf inh=–
C/C(CC(=O)N1CCN(C=O)CC1)=N\NC(=O)c1ccc([N+](=O)[O-])cc1	–	–	–	–	–	·	·
Cc1ccc(N=Nc2c(N)[nH]n3c(=O)cc(-c4ccccc4)nc23)cc1	–	–	55	–	–	64	–	Fluor interf inh=–
Nc1c(N2CCCC2)cc(Cl)c2nonc12	–	66	96	–	35	75	–	Fluor interf inh=–
COc1cc(/C=N/N=C(N)N)ccc1OCc1ccc(Cl)cc1	–	–	40	–	–	–	–
Cc1cccc(CNc2ccc(S(=O)(=O)N3CCCCC3)cc2)c1	–	–	–	–	–	·	·
CN(C)CCCN(C(=O)c1ccc(S(=O)(=O)N2CCCC2)cc1)c1nc2ccc(Br)cc2s1	–	–	53	–	–	–	–
CCCCCCCCCn1c2c(c(=N)c3c1CCC3)CCC2	–	–	50	–	–	–	–
CN(C)CCCN(C(=O)c1ccc(S(=O)(=O)N2CCCCC2)cc1)c1nc2cc3c(cc2s1)OCO3	–	–	42	–	–	–	–
COc1cc(CCc2ccccc2)c(C(=O)O)c(O)c1CC=C(C)C	–	–	·	·	–	·	·
CCC(OC(=O)c1nsc(Cl)c1Cl)C(=O)NC(C)(C)C (stereo not drawn)	–	–	–	–	–	·	·
CC(C)NC(=O)c1sc2nc3c(c(-c4cccs4)c2c1N)CN(C)CC3	–	–	–	–	–	·	·
CN(C)CCCN1c2ccccc2Sc2ccc(C(F)(F)F)cc21	–	–	43	–	–	–	–
C=CCn1c(-c2cccn(Cc3cccc(Cl)c3)c2=O)n[nH]c1=S	–	–	–	–	–	·	·
COc1ccccc1NC(=O)CCCCCN1C(=O)c2cccc([N+](=O)[O-])c2C1=O	–	–	–	–	–	·	·
CCN1C(=O)C(=O)N(CC(=O)N2CCN(c3ccccc3)CC2)C1=O	–	–	–	–	–	·	·
CCCCN1C(=N)N([C@@H](C)CN2CCC[C@H]2CN2C(N)=NC[C@H]2CC(C)C)C[C@H]1[C@H](C)CC	–	–	–	–	–	·	·
O=C(Nc1ccc(C(=O)c2ccc(C(=O)O)c(C(=O)O)c2)cc1)c1ccccc1	–	–	–	–	–	·	·
SMILES	PAFAH1B2 inh	PAFAH1B3 inh	Apaf-1 inh	pPAFAH inh	PAFAH2 inh	Apaf-1 inh conf2	Rh110 interf inh	others
O=C(O)c1ccc2nc(-c3ccccc3)c(-c3ccccc3)nc2c1	–	–	–	–	–	·	·
COc1ccc(-c2nc(-c3ccccc3)nc(N3CCN(C)CC3)c2C#N)cc1	–	–	41	–	–	–	–
CCC1CCc2sc(C(=O)NCC(c3ccccc3OC)N3CCCC3)cc2C1 (stereo not drawn)	–	–	49	–	–	–	–
CCOc1cc(/C=C2/C(=O)N(c3ccccc3)N=C2C)ccc1OC(=O)c1cccs1	–	–	69	–	–	–	–
CC(=O)Oc1ccc(/C=C2/C(=O)N(c3ccccc3)N=C2C)cc1	–	–	91	–	–	–	–
Cc1cc(C)c(NC(=O)Cn2nnc(C(=O)NCc3ccc4c(c3)OCO4)c2N)c(C)c1	–	–	–	–	–	·	·
Cc1cccc(NC(=O)c2sc3nc4c(c(-c5cccs5)c3c2N)CN(C)CC4)c1	–	–	50	–	–	–	–
O=C(CNC(=O)c1nc[nH]c1C(=O)NCC(=O)OCc1ccccc1)OCc1ccccc1	–	–	–	–	–	·	·
COC(=O)CCC(=O)OC1(C)C(=O)C2=CN(CCCOC(C)C)C(c3ccc(OC)cc3)=CC2=C(Br)C1=O (stereo not drawn)	–	–	79	–	–	71	–	Fluor interf inh=–
COc1cccc2cc(C(=O)OCC(=O)NC3CCCC(C)C3C)c(=O)oc12 (stereo not drawn)	–	–	–	–	–	·	·
Cc1cc(C(=O)N/N=C2\CCCC(=O)C2)c(C)o1	–	–	–	·	–	·	·
CN(C(=O)c1ccc(NC(=O)Cc2ccc(NC(=O)C3CCN(S(=O)(=O)c4cccc([N+](=O)[O-])c4)CC3)cc2)cc1)C1CCCC1	–	–	·	·	–	·	·
O=C1C(NS(=O)(=O)c2ccc(Cl)cc2)=C(N2CCCCC2)C(=O)c2ccccc21	–	–	72	–	–	42	–	Fluor interf inh=–
O=C(Nc1cccnc1)c1ccc(C(=O)Nc2cccnc2)cc1	–	–	–	–	–	·	·
COCCCNC(=O)c1ccc2c3c(onc13)-c1ccccc1C2=O	–	–	80	–	–	74	–	Fluor interf inh=–
CCN(CC)CCCn1c2c(c(SCC(=O)N3CCc4ccccc43)nc1=O)CCC2	–	–	–	–	–	·	·
CC(C)(C)OC(=O)[C@H](Cc1ccccc1)NC(=O)c1nc[nH]c1C(=O)N[C@@H](CCCCN)C(=O)OC(C)(C)C	–	–	51	–	–	–	–
O=C(COC(=O)C12CC3CC(CC(O)(C3)C1)C2)Nc1ccccc1OC(F)F	–	–	–	–	–	·	·
CN(C)CCCN(C(=O)c1ccc(C(=O)c2ccccc2)cc1)c1nc2cc3c(cc2s1)OCO3	–	–	60	–	–	–	–
S=c1[nH]c2cc(Cl)c3cccnc3c2o1	–	–	46	–	–	–	–
CNC[C@@H]1Oc2ccc(NS(=O)(=O)c3ccc(Cl)cc3)cc2C(=O)N([C@H](C)CO)C[C@@H]1C	–	–	45	–	–	–	–

Bioassay records: PubChem BioAssay, several laboratories
